This data set has as its system MS2 coat protein. As to the kind of experiment: apparent Kd, MS2 coat protein; higher = weaker binding; RNA-MaP array; tryptophan 2.4 mM where present. The method, boiled down: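 Green signal from SNAP-549-labelled MS2 coat protein was normalised to red-channel RNA signal and to the median Fmax of control clusters. The protein was titrated from 0.7 or 1.5 nM, doubling to 3 µM, without and then with constant ligand, over designs transcribed by stalled E. coli RNA polymerase on Illumina sequencing-chip clusters, in 100 mM Tris-HCl pH 7.5, 80 mM KCl, 4 mM MgCl2, BSA, DTT, yeast tRNA and Tween-20. The apparent Kd is the median of filtered per-cluster binding-curve fits.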

Where [1] appears, read: designed as: ON switch for tryptophan, no ligand.
[2] abbreviates: ligand present: tryptophan, designed as: ON switch for tryptophan.
Setting [3] is: designed as: OFF switch for tryptophan, no ligand.
[4] abbreviates: ligand present: tryptophan, designed as: OFF switch for tryptophan.

The record followed here is the EternaBench riboswitch data.

In general, apparent Kd refers to the concentration giving half-maximal binding under the conditions of the assay. Consider “CCACUUUCUUUUAUCUUUCUUUCUUUGUUACGAGGACCGGUACGGCCGCCACUCGUGGUGUGUGGUACAUGAGGAUCACCCAUGU”, for which the “apparent Kd” value reads like this: under setting [1], 23.7 nM; under setting [2], 22.4 nM.
Consider “AUCAUAAUAGCCUCGUGUAAUUAAAUGGAACGAGGACCGGUACGGCCGCCACUCGAUAUAAACAUGAGGAUCACCCAUGUAAGCA”, for which the “apparent Kd” value reads like this: under setting [3], 65.5 nM; under setting [4], 58.3 nM.
In the case of “AACAUACAGUUUUAGGUGGAUAUAAGGCGGCGAGGACCGGUACGGCCGCCACUCGCGUACAUGAGGAUCACCCAUGUCUGAAGCU”, the “apparent Kd” value was determined as 60.3 nM under setting [1] and 46.5 nM under setting [2].
Regarding “GUUAUAUGAAAACAUAUAACAGUGGGUGAACGAGGACCGGUACGGCCGCCACUCGGACAUGAGGAUCACCCAUGUCCAUGUGAAA”, the “apparent Kd” value under setting [3] is 15.8 nM and the “apparent Kd” value under setting [4] turned out to be 41.4 nM.
“AAUUCAAUUUUCUUGAUGUAUUAUAUAUUUCGAGGACCGGUACGGCCGCCACUCGUUAAUUACAUGAGGAUCACCCAUGUUAGCU”: the “apparent Kd” value runs as follows: under setting [3], 16.8 nM; under setting [4], 14 nM.
As to “AACAUGAGGAUCACCCAUGUCCUCGUGUACCGAGGACCGGUACGGCCGCCACUCGGUUCUCGCGAGGAUGGUCAAAGACUAUCCA”, the “apparent Kd” value runs as follows: under setting [1], 417 nM; under setting [2], 470 nM.
Consider “CGUAUUGGAAACAGUACGAGUGAUCCGGUCCGAGGACCGGUACGGCCGCCACUCGAUAUAAAUAAACAUGAGGAUCACCCAUGUA”, for which the “apparent Kd” value under setting [3] worked out at 16.2 nM and the “apparent Kd” value under setting [4] was found to be 25.7 nM.
Turning to “GGGAGAUAGGCGGCCGCCACUGAUUUUCAUAUAUAUAUAACAUGAGGAUCACCCAUGUAGAUAUACAGGACCGGGCCUAUUUUUU”, the “apparent Kd” value under setting [1] was 17.4 nM and the “apparent Kd” value under setting [2] was 16.2 nM.
Regarding “GGUUGGUCCUCACAUGAGGAUCACCCAUGUCGAGGACCGGUACGGCCGCCACUCGAUUGUACCAGGGCUUAAGAGCCUAUGAGCA”, the “apparent Kd” value is, setting by setting: under setting [3], 11.1 nM; under setting [4], 8.44 nM.
Consider “UAUAUAUACUCGGCCGCCACUGAGAGAGUCAUGUAAACAUGAGGAUCACCCAUGUAAUAUAUAUACAGGACCGGGAGUAUAUGAA”, for which the “apparent Kd” value came out at 15.3 nM under setting [3] and 13.6 nM under setting [4].
Regarding “UCUGUUUGCUUUGUUUGUUUCUUCUUUGAGCGAGGACCGGUACGGCCGCCACUCGGGUUACAUGAGGAUCACCCAUGUGGUUUCU”, the “apparent Kd” value runs as follows: under setting [1], 98.9 nM; under setting [2], 57.8 nM.
The matching figures for “AAUACAGUGUCGGCCGCCACUGAAACAUGACAUGAGACAUGAGGAUCACCCAUGUACAUAAUAAACAGGACCGGGACCCAUGUAU”: 37.9 nM and 15.5 nM.
With “CACGAAAGAUCGGCCGCCACUAACCUGUGUGUACUAGCACAUGAGGAUCACCCAUGUUCUUGCGUUAGGACCGGGAUUGAGCGUG”, the “apparent Kd” value worked out at 23 nM under setting [3] and 21.7 nM under setting [4].
The matching figures for “UCGUGUCUAUUGGUUUAGCUUUAAUCGUUACGAGGACCGGUACGGCCGCCACUCGAUUUAACAUGAGGAUCACCCAUGUACUCUC”: 19 nM and 21.2 nM.
“AGAGCAUUGACGGCCGCCACUUAUGUCACAUGAGGAUCACCCAUGUGAUGGGUGAUAGCCCGGUUGAGGACCGGGUCAAUGCUCA”: the “apparent Kd” value under setting [1] turned out to be 12.7 nM and the “apparent Kd” value under setting [2] was found to be 17.9 nM.
“ACACAAUACAUGAGGAUCACCCAUGUAAAACGAGGACCGGUACGGCCGCCACUCGAAUACAGGAAACCUCGGAAUAUUAAGUGAA”: the “apparent Kd” value was 51.8 nM under setting [3] and 38 nM under setting [4].
The matching figures for “UCAUAAGUACCGGUCCUCAGAUCCUCAUGACGAGGACCGGUACGGCCGCCACUCGAAACAUGAGGAUCACCCAUGUAAUAACAUU”: 20.9 nM and 18.5 nM.
The matching figures for “GGACUCGUCACGGCCGCCACUGCGGUGGUGUGACAUGAGGAUCACCCAUGUUGUCAUGCGGCCCUUAGGACCGGGUGUCGCUUCC”: 169 nM and 198 nM.
As to “CGAUAUAAGACGGCCGCCACUAUUAAGUAACAAAAUAAACAUGAGGAUCACCCAUGUACAUGGGAUAGGACCGGGUCCAAUAACG”, the “apparent Kd” value came to 163 nM under setting [1] and 76.9 nM under setting [2].
Regarding “UGGGUACCGACGGCCGCCACUGAAUAUAGACAUGAGGAUCACCCAUGUAGAGAUCCUAGAAUAAACAGGACCGGGUCUGGUGCUA”, the “apparent Kd” value under setting [3] was determined as 220 nM and the “apparent Kd” value under setting [4] was found to be 362 nM.
Regarding “AUGGUAAGAACAUGAGGAUCACCCAUGUGACGAGGACCGGUACGGCCGCCACUCGUACCUUAGUCGUCGAACAGAGGAUUCAUGU”, the “apparent Kd” value by setting is: under setting [1], 89.2 nM; under setting [2], 66 nM.
“GUACACUAGUCGGCCGCCACUGUUACAUGAGGAUCACCCAUGUAGGAUCACCCAUGACAUGAGGAUAGGACCGGGACGCAUGAGG”: the “apparent Kd” value reads like this: under setting [3], 45 nM; under setting [4], 41.3 nM.
On to “UAUAUAUAUCACUAACUGUUCUUGAGGUCUCGAGGACCGGUACGGCCGCCACUCGUACCGCCUCACAUGAGGAUCACCCAUGUCC”, for which the “apparent Kd” value reads like this: under setting [3], 63 nM; under setting [4], 59.1 nM.
The matching figures for “CAAUAAGUACCGGUCCUCAGAUCCUCAUGACGAGGACCGGUACGGCCGCCACUCGAAACAUGAGGAUCACCCAUGUAAUAAUAAU”: 23 nM and 28.4 nM.
Regarding “AGGUACGAAAACGUGGGUGAGUCGUACCAACGAGGACCGGUACGGCCGCCACUCGAAUAAACAUGAGGAUCACCCAUGUAAUAAU”, the “apparent Kd” value was found to be 42.4 nM under setting [1] and 107 nM under setting [2].
With “GGAUAGGACACGGCCGCCACUACCUAGGAUACUAGAAACAUUUCCUCACAUGAGGAUCACCCAUGUAGGACCGGGUGUCCUAUCG”, the “apparent Kd” value is, setting by setting: under setting [3], 273 nM; under setting [4], 115 nM.
With “GUCCUCAUGACGGCCGCCACUACACAUGAGGAUCACCCAUGUAAUGAUCCCUUAAAUGAUAAUAGUAGGACCGGGUCACUGUAAG”, the “apparent Kd” value under setting [1] worked out at 457 nM and the “apparent Kd” value under setting [2] is 699 nM.
On to “AGAUUCGACACGGCCGCCACUCGUGACAGAUUUCGCAGUGGUCAACAUGAGGAUCACCCAUGUCUGAGGACCGGGUGUUGAGUCU”, for which the “apparent Kd” value was 33.5 nM under setting [3] and 474 nM under setting [4].
For the sequence “GGGUGGUAGGCGGCCGCCACUGAUUUUUAUUUAUAGAUGACAUGAGGAUCACCCAUGUUUAUAUGCAGGACCGGGCCUGUUGUGG”, the “apparent Kd” value under setting [1] stood at 15.7 nM and the “apparent Kd” value under setting [2] worked out at 14.2 nM.
As for “GUGAGCGCCGAACAUCGCUGGUCCUCUAUCCGAGGACCGGUACGGCCGCCACUCGACAUGAGGAUCACCCAUGUUGGCACUGGCG”, the “apparent Kd” value by setting is: under setting [3], 9.37 nM; under setting [4], 10.7 nM.
Take “AAACUUCGCAUAGGAAAACUAUGUGAAGAUCGAGGACCGGUACGGCCGCCACUCGUCCUCAACAUGAGGAUCACCCAUGUAAUAA”: the “apparent Kd” value amounted to 21.1 nM under setting [3] and 30 nM under setting [4].
For “AUAAAUGGGUUAAUUAGUUUUAGGUCCAGUCGAGGACCGGUACGGCCGCCACUCGUCCCAAGUUACAUGAGGAUCACCCAUGUUA”, the “apparent Kd” value by setting is: under setting [3], 46.6 nM; under setting [4], 67.5 nM.
For the sequence “AAUAAGAUCCUCAUGUGAGUCGUACCAUAACGAGGACCGGUACGGCCGCCACUCGAACAUGAGGAUCACCCAUGUAGGUACGACA”, the “apparent Kd” value runs as follows: under setting [1], 118 nM; under setting [2], 176 nM.
On the same counts, the results for “AUACAUGAGGAUCACCCAUGUCCUCGUGAUCGAGGACCGGUACGGCCGCCACUCGGUCCUCGCGAGGAGGAGUCAAAGACUCCUA” are 178 nM and 128 nM.
The matching figures for “CCAUGCAGGUCGGCCGCCACUACACACAUGAGGAUCACCCAUGUAGUUACUGGGUGAAGUGGCAGUAGGACCGGGACCUGCACAU”: 311 nM and 729 nM.
